Active and inactive are the calls of the source. The rule behind the calls is not given here.
How the values were obtained:
[1] = target: Platelet-derived growth factor receptor alpha (Homo sapiens) (UniProt P16234); assay: Inhibition of partial length human PDGFRalpha expressed in mammalian system at 1 uM
Outline: (§1)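 Single-concentration screen across a panel of 97 kinases, with the test compound at 1 uM.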

[2] = target: Inhibitor of nuclear factor kappa-B kinase subunit alpha (Homo sapiens) (UniProt O15111); assay: Inhibition of partial length human IKKalpha expressed in mammalian system at 1 uM
Outline: (§2)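 Single-point screen within a 97-kinase profiling panel, with the test compound at 1 µM.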

[3] = target: Aurora kinase A (Homo sapiens) (UniProt O14965); assay: Inhibition of partial length human Aurora A expressed in mammalian system at 1 uM; outline: as §2
[4] = Cytotoxicity against human WI38 cells assessed as change in phenotypic response measured after prolonged treatment; type: cell-based; settings: wi-38
[5] = target: Receptor tyrosine-protein kinase erbB-4 (Homo sapiens) (UniProt Q15303); assay: Inhibition of partial length human ERBB4 expressed in bacterial system at 1 uM; outline: as §2
[6] = target: Serine/threonine-protein kinase PAK 1 (Homo sapiens) (UniProt Q13153); assay: Inhibition of partial length human PAK1 expressed in bacterial system at 1 uM; outline: as §1
HMEC [7] = assay: Cytotoxicity against human HMEC cells assessed as change in phenotypic response up to 50 uM; type: cell-based
[8] = target: Tyrosine-protein kinase BTK (Homo sapiens) (UniProt Q06187); assay: Inhibition of partial length human BTK expressed in mammalian system at 1 uM; outline: as §2
[9] = target: RAF proto-oncogene serine/threonine-protein kinase (Homo sapiens) (UniProt P04049); assay: Inhibition of partial length human RAF1 expressed in bacterial system at 1 uM; outline: as §1
[10] = target: Serine/threonine-protein kinase B-raf (Homo sapiens) (UniProt P15056); assay: Inhibition of partial length human BRAF expressed in mammalian system at 1 uM; outline: as §2
[11] = test system: Serine/threonine-protein kinase B-raf (Homo sapiens), P15056 [V600E]; assay: Inhibition of partial length human BRAF V600E mutant expressed in mammalian system at 1 uM; outline: as §2
[12] = target: Receptor tyrosine-protein kinase erbB-2 (Homo sapiens) (UniProt P04626); assay: Inhibition of partial length human ERBB2 expressed in mammalian system at 1 uM
Outline: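 Single-concentration screen at 1 µM test concentration, run as part of a commercial binding/activity profiling panel covering 97 kinases.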

[13] = target: Mitogen-activated protein kinase 11 (Homo sapiens) (UniProt Q15759); assay: Inhibition of partial length human p38beta expressed in bacterial system at 1 uM; outline: as §1
SAOS-2 [14] = assay: Antiproliferative activity against human Saos2 cells assessed as change in phenotypic response measured after prolonged treatment; type: functional, cell-based
SW480 = assay: Antiproliferative activity against human SW480 cells assessed as change in phenotypic response measured after prolonged treatment; type: functional, cell-based
[15] = target: cAMP-dependent protein kinase catalytic subunit alpha (Homo sapiens) (UniProt P17612); assay: Inhibition of partial length human PKACalpha expressed in bacterial system at 1 uM; outline: as §1
HMEC [16] = assay: Cytotoxicity against human HMEC cells assessed as change in phenotypic response measured after prolonged treatment; type: cell-based
[17] = target: Fibroblast growth factor receptor 3 (Homo sapiens) (UniProt P22607); assay: Inhibition of partial length human FGFR3 expressed in bacterial system at 1 uM; outline: as §2
[18] = target: Mitogen-activated protein kinase 10 (Homo sapiens) (UniProt P53779); assay: Inhibition of partial length human JNK3 expressed in mammalian system at 1 uM; outline: as §2
[19] = target: Serine/threonine-protein kinase pim-1 (Homo sapiens) (UniProt P11309); assay: Inhibition of partial length human PIM1 expressed in bacterial system at 1 uM; outline: as §1
[20] = target: Serine/threonine-protein kinase pim-3 (Homo sapiens) (UniProt Q86V86); assay: Inhibition of partial length human PIM3 expressed in bacterial system at 1 uM; outline: as §1
[21] = target: Mitogen-activated protein kinase 3 (Homo sapiens) (UniProt P27361); assay: Inhibition of partial length human ERK1 expressed in bacterial system at 1 uM; outline: as §2
[22] = target: Serine/threonine-protein kinase STK11 (Homo sapiens) (UniProt Q15831); assay: Inhibition of partial length human LKB1 expressed in bacterial system at 1 uM; outline: as §2
[23] = target: TGF-beta receptor type-1 (Homo sapiens) (UniProt P36897); assay: Inhibition of partial length human TGFBR1 expressed in bacterial system at 1 uM; outline: as §1
[24] = target: High affinity nerve growth factor receptor (Homo sapiens) (UniProt P04629); assay: Inhibition of partial length human TRKA expressed in mammalian system at 1 uM; outline: as §1
MDA-MB-231 = assay: Antiproliferative activity against human MDA-MB-231 cells assessed as change in phenotypic response measured after prolonged treatment; type: functional, cell-based
Liver microsome = assay: Intrinsic clearance in human liver microsomes; type: ADME
SAOS-2 [25] = assay: Antiproliferative activity against human Saos2 cells assessed as change in phenotypic response up to 50 uM; type: functional, cell-based
[26] = target: Testis-specific serine/threonine-protein kinase 1 (Homo sapiens) (UniProt Q9BXA7); assay: Inhibition of partial length human TSSK1B expressed in bacterial system at 1 uM; outline: as §1
[27] = target: Ribosomal protein S6 kinase alpha-2 (Homo sapiens) (UniProt Q15349); assay: Inhibition of N-terminal partial length human RSK2 kinase domain 1 expressed in mammalian system at 1 uM; outline: as §2
[28] = target: Glycogen synthase kinase-3 beta (Homo sapiens) (UniProt P49841); assay: Inhibition of partial length human GSK3beta expressed in mammalian system at 1 uM; outline: as §2
[29] = target: Serine/threonine-protein kinase PLK4 (Homo sapiens) (UniProt O00444); assay: Inhibition of partial length human PLK4 expressed in mammalian system at 1 uM; outline: as §1
[30] = target: Tyrosine-protein kinase receptor UFO (Homo sapiens) (UniProt P30530); assay: Inhibition of partial length human AXL expressed in bacterial system at 1 uM; outline: as §2
[31] = target: Dual specificity tyrosine-phosphorylation-regulated kinase 1B (Homo sapiens) (UniProt Q9Y463); assay: Inhibition of partial length human DYRK1B expressed in bacterial system at 1 uM; outline: as §2
[32] = target: Cyclin-dependent kinase 9 (Homo sapiens) (UniProt P50750); assay: Inhibition of partial length human CDK9 expressed in bacterial system at 1 uM; outline: as §2
[33] = target: Serine/threonine-protein kinase pim-2 (Homo sapiens) (UniProt Q9P1W9); assay: Inhibition of partial length human PIM2 expressed in bacterial system at 1 uM; outline: as §1
[34] = target: Hepatocyte growth factor receptor (Homo sapiens) (UniProt P08581); assay: Inhibition of partial length human MET expressed in bacterial system at 1 uM; outline: as §1
[35] = target: Dual specificity mitogen-activated protein kinase kinase 2 (Homo sapiens) (UniProt P36507); assay: Inhibition of partial length human MEK2 expressed in mammalian system at 1 uM; outline: as §1
[36] = target: Non-receptor tyrosine-protein kinase TYK2 (Homo sapiens) (UniProt P29597); assay: Inhibition of partial length human TYK2 JH1catalytic domain expressed in mammalian system at 1 uM; outline: as §1
[37] = target: Phosphatidylinositol 4,5-bisphosphate 3-kinase catalytic subunit alpha isoform (Homo sapiens) (UniProt P42336); assay: Inhibition of partial length human PIK3Calpha expressed in mammalian system at 1 uM; outline: as §1

High affinity nerve growth factor receptor (Homo sapiens), sequence (P04629 33-796 limits assumed): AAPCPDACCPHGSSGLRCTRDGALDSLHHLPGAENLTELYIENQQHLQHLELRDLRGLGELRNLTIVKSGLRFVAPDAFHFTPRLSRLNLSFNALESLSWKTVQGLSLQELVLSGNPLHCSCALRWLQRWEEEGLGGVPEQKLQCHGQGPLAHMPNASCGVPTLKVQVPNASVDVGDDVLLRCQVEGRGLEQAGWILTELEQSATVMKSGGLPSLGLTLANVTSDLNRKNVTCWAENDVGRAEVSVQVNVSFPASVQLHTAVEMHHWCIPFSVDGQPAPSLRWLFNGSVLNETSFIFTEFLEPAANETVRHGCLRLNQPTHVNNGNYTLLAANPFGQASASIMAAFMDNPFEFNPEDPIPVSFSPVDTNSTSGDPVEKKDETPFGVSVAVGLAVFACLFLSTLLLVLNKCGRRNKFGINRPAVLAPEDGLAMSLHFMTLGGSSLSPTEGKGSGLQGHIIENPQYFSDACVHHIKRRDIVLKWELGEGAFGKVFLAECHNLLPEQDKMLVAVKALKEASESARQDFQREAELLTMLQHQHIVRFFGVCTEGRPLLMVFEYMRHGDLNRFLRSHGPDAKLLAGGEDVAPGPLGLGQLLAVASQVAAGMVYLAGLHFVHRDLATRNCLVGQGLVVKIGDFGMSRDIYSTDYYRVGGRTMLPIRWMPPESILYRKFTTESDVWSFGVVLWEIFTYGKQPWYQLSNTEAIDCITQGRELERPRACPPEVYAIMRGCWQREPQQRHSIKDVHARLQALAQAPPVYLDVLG
Serine/threonine-protein kinase PLK4 (Homo sapiens), sequence (O00444 whole entry): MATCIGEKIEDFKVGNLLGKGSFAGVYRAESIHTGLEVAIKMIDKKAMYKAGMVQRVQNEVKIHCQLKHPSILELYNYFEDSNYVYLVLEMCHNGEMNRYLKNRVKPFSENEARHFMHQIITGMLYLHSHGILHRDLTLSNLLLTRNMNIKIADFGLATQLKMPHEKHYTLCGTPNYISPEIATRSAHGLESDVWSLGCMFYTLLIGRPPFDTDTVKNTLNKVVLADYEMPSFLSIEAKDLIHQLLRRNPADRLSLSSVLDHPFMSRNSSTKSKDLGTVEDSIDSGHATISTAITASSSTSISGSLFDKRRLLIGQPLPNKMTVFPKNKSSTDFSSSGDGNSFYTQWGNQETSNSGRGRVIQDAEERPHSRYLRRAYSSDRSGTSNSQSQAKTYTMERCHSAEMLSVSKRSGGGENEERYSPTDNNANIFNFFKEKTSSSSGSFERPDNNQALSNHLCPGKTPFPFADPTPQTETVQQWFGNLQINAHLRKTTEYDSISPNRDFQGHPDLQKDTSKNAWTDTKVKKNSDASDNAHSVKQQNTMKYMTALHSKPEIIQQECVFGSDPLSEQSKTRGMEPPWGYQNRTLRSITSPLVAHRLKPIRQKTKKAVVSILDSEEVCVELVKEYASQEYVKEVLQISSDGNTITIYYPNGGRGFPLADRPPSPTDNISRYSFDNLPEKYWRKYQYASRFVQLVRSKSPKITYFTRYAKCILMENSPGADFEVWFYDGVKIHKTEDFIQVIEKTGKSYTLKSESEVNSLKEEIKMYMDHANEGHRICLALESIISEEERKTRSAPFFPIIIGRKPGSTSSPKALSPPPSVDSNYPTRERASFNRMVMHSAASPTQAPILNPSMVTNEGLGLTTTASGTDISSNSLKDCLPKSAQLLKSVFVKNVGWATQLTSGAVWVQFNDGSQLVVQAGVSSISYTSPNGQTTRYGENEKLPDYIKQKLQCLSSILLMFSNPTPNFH
Receptor tyrosine-protein kinase erbB-2 (Homo sapiens), sequence (P04626 whole entry): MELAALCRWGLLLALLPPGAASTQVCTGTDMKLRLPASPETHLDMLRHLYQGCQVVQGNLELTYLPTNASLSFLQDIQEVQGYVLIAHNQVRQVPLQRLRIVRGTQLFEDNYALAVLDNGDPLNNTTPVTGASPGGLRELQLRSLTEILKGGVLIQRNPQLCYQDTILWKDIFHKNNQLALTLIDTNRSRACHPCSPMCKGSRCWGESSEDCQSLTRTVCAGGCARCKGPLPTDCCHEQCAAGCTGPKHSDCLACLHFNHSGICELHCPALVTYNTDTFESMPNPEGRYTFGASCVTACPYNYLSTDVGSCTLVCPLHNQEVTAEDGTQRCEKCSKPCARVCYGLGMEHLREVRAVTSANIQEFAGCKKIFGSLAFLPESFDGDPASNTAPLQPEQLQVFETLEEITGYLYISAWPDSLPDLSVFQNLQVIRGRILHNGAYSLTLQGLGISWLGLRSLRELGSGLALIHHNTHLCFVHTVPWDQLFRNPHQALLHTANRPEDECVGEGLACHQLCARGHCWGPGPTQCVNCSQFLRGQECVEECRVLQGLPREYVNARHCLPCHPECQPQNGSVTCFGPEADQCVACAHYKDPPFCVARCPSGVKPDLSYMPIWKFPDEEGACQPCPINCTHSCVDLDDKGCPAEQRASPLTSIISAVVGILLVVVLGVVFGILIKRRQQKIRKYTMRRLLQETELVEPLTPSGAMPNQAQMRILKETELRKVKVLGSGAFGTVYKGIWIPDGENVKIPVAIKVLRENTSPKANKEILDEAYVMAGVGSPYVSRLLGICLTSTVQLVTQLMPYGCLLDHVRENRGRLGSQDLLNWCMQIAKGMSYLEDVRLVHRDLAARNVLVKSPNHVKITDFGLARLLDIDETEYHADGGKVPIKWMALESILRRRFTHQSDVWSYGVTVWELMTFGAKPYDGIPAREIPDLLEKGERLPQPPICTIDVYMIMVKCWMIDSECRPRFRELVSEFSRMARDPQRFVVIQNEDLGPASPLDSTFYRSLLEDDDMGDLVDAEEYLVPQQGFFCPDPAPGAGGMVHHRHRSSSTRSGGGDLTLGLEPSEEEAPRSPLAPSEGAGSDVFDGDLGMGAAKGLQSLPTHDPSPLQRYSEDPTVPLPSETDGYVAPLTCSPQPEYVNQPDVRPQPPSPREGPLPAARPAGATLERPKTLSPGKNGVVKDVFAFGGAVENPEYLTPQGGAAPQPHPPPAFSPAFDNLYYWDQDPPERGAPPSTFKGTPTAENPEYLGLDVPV
Mitogen-activated protein kinase 11 (Homo sapiens), sequence (Q15759 whole entry): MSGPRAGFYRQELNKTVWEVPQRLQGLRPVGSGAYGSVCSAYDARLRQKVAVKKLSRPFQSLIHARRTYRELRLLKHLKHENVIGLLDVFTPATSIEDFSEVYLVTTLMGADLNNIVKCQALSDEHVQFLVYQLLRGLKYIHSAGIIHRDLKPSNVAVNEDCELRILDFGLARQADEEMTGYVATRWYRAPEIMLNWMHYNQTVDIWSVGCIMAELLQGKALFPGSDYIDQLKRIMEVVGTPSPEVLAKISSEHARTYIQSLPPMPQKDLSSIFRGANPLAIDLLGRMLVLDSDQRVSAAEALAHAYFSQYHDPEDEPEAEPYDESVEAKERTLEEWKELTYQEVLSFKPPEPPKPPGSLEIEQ
Inhibitor of nuclear factor kappa-B kinase subunit alpha (Homo sapiens), sequence (O15111 whole entry): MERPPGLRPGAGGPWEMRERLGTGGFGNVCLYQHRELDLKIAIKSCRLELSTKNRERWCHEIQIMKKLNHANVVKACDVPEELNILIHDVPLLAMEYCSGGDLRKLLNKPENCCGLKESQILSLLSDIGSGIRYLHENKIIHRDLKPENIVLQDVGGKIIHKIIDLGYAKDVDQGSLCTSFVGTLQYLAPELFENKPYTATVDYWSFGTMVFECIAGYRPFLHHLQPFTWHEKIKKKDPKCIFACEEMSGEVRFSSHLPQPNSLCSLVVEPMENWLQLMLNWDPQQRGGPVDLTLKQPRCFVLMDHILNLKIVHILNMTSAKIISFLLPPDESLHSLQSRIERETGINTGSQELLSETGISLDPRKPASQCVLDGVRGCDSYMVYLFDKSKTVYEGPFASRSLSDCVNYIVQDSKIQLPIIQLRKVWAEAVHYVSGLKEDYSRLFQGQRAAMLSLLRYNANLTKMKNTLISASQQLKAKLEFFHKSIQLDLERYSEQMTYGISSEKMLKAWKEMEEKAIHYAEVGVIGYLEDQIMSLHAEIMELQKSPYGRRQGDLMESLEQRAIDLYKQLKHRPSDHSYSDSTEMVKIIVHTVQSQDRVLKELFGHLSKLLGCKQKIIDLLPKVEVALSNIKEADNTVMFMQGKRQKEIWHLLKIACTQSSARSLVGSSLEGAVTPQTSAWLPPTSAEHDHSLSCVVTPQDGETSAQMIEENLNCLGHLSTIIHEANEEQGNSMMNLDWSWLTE
Serine/threonine-protein kinase PAK 1 (Homo sapiens), sequence (Q13153 whole entry): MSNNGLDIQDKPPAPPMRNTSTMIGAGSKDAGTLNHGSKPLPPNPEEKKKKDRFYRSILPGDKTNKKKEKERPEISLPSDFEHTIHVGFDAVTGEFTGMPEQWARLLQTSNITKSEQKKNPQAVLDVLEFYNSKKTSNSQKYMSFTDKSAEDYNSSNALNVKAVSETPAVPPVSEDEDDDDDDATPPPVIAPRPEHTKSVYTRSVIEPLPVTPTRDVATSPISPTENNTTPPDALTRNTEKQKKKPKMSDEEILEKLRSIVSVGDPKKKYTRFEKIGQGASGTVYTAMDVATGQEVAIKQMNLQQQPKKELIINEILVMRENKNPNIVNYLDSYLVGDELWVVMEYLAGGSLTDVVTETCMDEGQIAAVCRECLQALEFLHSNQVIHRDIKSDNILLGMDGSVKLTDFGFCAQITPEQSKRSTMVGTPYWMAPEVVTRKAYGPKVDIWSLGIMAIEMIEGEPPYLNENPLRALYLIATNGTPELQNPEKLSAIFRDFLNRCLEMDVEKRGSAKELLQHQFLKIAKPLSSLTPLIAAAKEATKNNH

**Q.** With `Cc1cnc(N)nc1OCC(C)(C)CO` as the compound, how does the inhibition [1] read?
**A.** inactive

**Q.** And the inhibition [2]?
**A.** inactive

**Q.** And the inhibition [3]?
**A.** inactive

**Q.** And the Activity [4]?
**A.** Non-toxic

**Q.** What about the inhibition [5] of the same compound?
**A.** inactive

**Q.** What about the inhibition [6] of the same compound?
**A.** inactive

**Q.** What about the Activity (HMEC [7]) of the same compound?
**A.** Non-toxic

**Q.** And the inhibition [8]?
**A.** inactive

**Q.** And the inhibition [9]?
**A.** inactive

**Q.** And the inhibition [10]?
**A.** inactive

**Q.** And the inhibition [11]?
**A.** inactive

**Q.** And the inhibition [12]?
**A.** inactive

**Q.** What about the inhibition [13] of the same compound?
**A.** inactive

**Q.** And the Activity (SAOS-2 [14])?
**A.** inactive

**Q.** What about the Activity (SW480) of the same compound?
**A.** inactive

**Q.** And the inhibition [15]?
**A.** inactive

**Q.** And the Activity (HMEC [16])?
**A.** Non-toxic

**Q.** What about the inhibition [17] of the same compound?
**A.** inactive

**Q.** And the inhibition [18]?
**A.** inactive

**Q.** What about the inhibition [19] of the same compound?
**A.** inactive

**Q.** What about the inhibition [20] of the same compound?
**A.** inactive

**Q.** What about the inhibition [21] of the same compound?
**A.** inactive

**Q.** And the inhibition [22]?
**A.** inactive

**Q.** What about the inhibition [23] of the same compound?
**A.** inactive

**Q.** And the inhibition [24]?
**A.** inactive

**Q.** And the Activity (MDA-MB-231)?
**A.** inactive

**Q.** And the CLH (Liver microsome)?
**A.** 7.5 µL/min/mg

**Q.** And the Activity (SAOS-2 [25])?
**A.** inactive

**Q.** What about the inhibition [26] of the same compound?
**A.** inactive

**Q.** What about the inhibition [27] of the same compound?
**A.** inactive

**Q.** What about the inhibition [28] of the same compound?
**A.** inactive

**Q.** And the inhibition [29]?
**A.** inactive

**Q.** And the inhibition [30]?
**A.** inactive

**Q.** What about the inhibition [31] of the same compound?
**A.** inactive

**Q.** What about the inhibition [32] of the same compound?
**A.** inactive

**Q.** What about the inhibition [33] of the same compound?
**A.** inactive

**Q.** And the inhibition [34]?
**A.** inactive

**Q.** What about the inhibition [35] of the same compound?
**A.** inactive

**Q.** What about the inhibition [36] of the same compound?
**A.** inactive

**Q.** What about the inhibition [37] of the same compound?
**A.** inactive

Reference: ChEMBL document CHEMBL3779767, “Identification of potent and selective MTH1 inhibitors” (Bioorg Med Chem Lett, 2016)
